Tested on: MS2 coat protein
Test: apparent Kd, MS2 coat protein; higher = weaker binding; RNA-MaP array; FMN 200 µM where present
Outline: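 Designs on Illumina sequencing-chip clusters, transcribed by stalled E. coli RNA polymerase, were exposed to SNAP-549-labelled MS2 coat protein in doubling steps from 0.7 or 1.5 nM up to 3 µM, without and then with constant ligand. The buffer held 100 mM Tris-HCl pH 7.5, 80 mM KCl, 4 mM MgCl2, BSA, DTT, yeast tRNA and Tween-20. Apparent Kd values are medians of filtered per-cluster binding-curve fits to green signal normalised to red-channel RNA signal and control-cluster median Fmax.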

[1] = designed as: OFF switch for flavin mononucleotide, no ligand
[2] = ligand present: flavin mononucleotide, designed as: OFF switch for flavin mononucleotide
[3] = designed as: ON switch for flavin mononucleotide, no ligand
[4] = ligand present: flavin mononucleotide, designed as: ON switch for flavin mononucleotide

Sequence	apparent Kd [1]	apparent Kd [2]	apparent Kd [3]	apparent Kd [4]
GGACCGCGCAGAGUUGGCGGUCGGCAGGAUAUGACAUGAGGAUCACCCAUGUGAACUCCAUUGGGUCAGAAGGGCCACGACACA	22.4 nM	107 nM	–	–
CGCGAUGCGGUUGGCCCUGGGCGAGAGGAUAUGGGCAGCGAGACAUGAGGAUCACCCAUGUUUUCUCAGAAGGCUCGAGCAGGC	–	–	181 nM	17.1 nM
UCGAGUCAUGAGAAGGGUUGAUGUUACAUGAGGAUCACCCAUGUCAUGGGCAGGAUAUCAUUGACACGACUGUACCUCUCUUAC	–	–	254 nM	112 nM
GGACAUGUCGUCUACAUGAGGAUCACCCAUGUCGAUAGACAUGAGGAUAUCGAUACAAAUUGUAUCGAGAAGGCAUGCAUGUCC	–	–	44.9 nM	23 nM
UUAACAUGAGGAUCACCCAUGUAUAGAUCGGUUAAUAGAAGUGAGGAUAUGCUUAAAAUAAGGUAGCAGAAGGCACUGGGUACU	–	–	24.2 nM	28.7 nM
UAUGAGCGAGGAUAUGCUUGGGACGUCGUUCUUGCGGCGAGACAUGAGGAUCACCCAUGUAGAAGGCGCGAGCG	18.4 nM	18.5 nM	–	–
CCCGGGUUUGUGAGGAUAUUGGGCCCGAAAGGGCCCGAGAAGGCACAUGAGGAUCACCCAUGUAAGGGCCCGGG	25.8 nM	26.4 nM	–	–
AGUCAUACAGGAUAUACAUGAGGAUCACCCAUGUUUAUCCUACAUGGGUGAUCCUCAUGUAGAAGGGUAUGACA	11.2 nM	9.45 nM	–	–
GAGGCACAUGAGGAUCACCCAUGUGGGUAUAACAUAGGAUAUCACCAACAAAAUACCCGGUGAGAAGGAUGAUGCC	–	–	217 nM	113 nM
CCAUGGCAUGUAGGAUAUAUCUGACAAAGUCAGAUAGAAGGACAUGAGGAUCACCCAUGUAAACCGAAAGGAACAUAGCCAUGG	6.36 nM	6.96 nM	–	–
UUGAUAAGGAGAGGAUAUGGACAUGAGGAUCACCCAUGUACAUGGGAAUAUUUACUGAAUUCUUACUAGAAGGCUUACAUAUUU	15.7 nM	13.3 nM	–	–
UUAAAUCAUGUAGGAUAUGCAUGGCGAAGCUACGCAGAAGGACAUGAGGAUCACCCAUGUGCUAGCUACCGGAGACGGUGGCAA	57.7 nM	195 nM	–	–
GUAGCUAUCGGAGGAUAUUCAUUAAACAUGAGGAUCACCCAUGUUAAAUUGGGAGAAGGCCGAUAGCUACAAGAGCGAAAGCUC	–	–	7.16 nM	5.45 nM
AUCAGCUCGUCAGGAUAUACGUCACUGGGUCAGCAGUGUGGUAAGAUCACAUGAGGAUCACCCAUGUAGAAGGGACGAGCUGAU	66.3 nM	483 nM	–	–
UUUUAUAAUACCUCAUGUACAUGAGGAUCACCCAUGUUAACUAAGGAUAUAUAUAAAUUAAUAAUGUAGAAGGUAGUAAUAUUU	16.5 nM	14.3 nM	–	–
AGUCGGAGCAGAGGAUAUACAUGAGGAUCACCCAUGUAAUAAAGUGAAGCCUGGAAACAGGUAAUGUAGAAGGCUGCUCCGACA	11 nM	84.7 nM	–	–
GGGUACAUCGGAGGAUAUCAUGUAAAUACAUGAGGAUCACCCAUGUCGAUGGAGACAUCGGAGAUUGAGAAGGCCAAUGUACCG	–	–	180 nM	8.76 nM
CUUUUGUGAGGAUAUCAUUAGUAAAUAAAUAAAAUUACUACUGAGAAGGCACAUGAGGAUCACCCAUGUUCCUC	33.9 nM	159 nM	–	–
GCUGGGUCAGGAUAUACAAGAUCGAAAGAUCAAAGAUUCGUACAUGAGGAUCACCCAUGUAGAAGGGACUGGGC	23.4 nM	31.7 nM	–	–
UUCGCUAAGGUGUAGCGAGACAUGCAAGAAGGGUGAAGAACAUGAGGAUCACCCAUGUAAUCCUUACAGGAUAUUGAUUGACGA	–	–	307 nM	181 nM
UAUCCGUCAGUAGGAUAUAUGCCGAGUCAUUGCAUAGAAGGACUGACAUGAGGAUCACCCAUGUCAGAUUGCGCUGGUCUUCCG	6.24 nM	6.68 nM	–	–
ACCAUUUACUAGUUUUCUAUACAUGAGGAUCACCCAUGUUUUGAGGAUAUCAGCGUGAAACACGCUGAGAAGGCAAAACAUUCG	181 nM	342 nM	–	–
UUGGAGUACGUAGGAUAUGUAGGAUAUUCCUACAUGAGGAUCACCCAUGUUUACAUGGAAGAAGGACAGAAGGACGUGCUCCAU	–	–	1120 nM	14.7 nM
GGGUACAUCGGAGGAUAUCAUGUAACUACAUGAGGAUCACCCAUGUCGAUGGAGACAUCGGAGAUUGAGAAGGCCGAUGUACCG	–	–	261 nM	10.1 nM

Sequence	apparent Kd [1]	apparent Kd [2]	apparent Kd [3]	apparent Kd [4]
ACAUGAGGAUCACCCAUGUAGAGUGAAGAAGGUAGAUACUUAUGACUCUCCCAUGUACAUAGGACUGAGGAUAUUCUAAUAAUU	–	–	23.4 nM	18.9 nM
GUGGCACAUGAGGAUCACCCAUGUCAGGAUAUCGUGUGUUUUUUUUCGGCCGCGCGCGCGAGAAGGGACGUCUU	149 nM	120 nM	–	–
UAUAUAUAGUAAGGAUAUGUAUAUAUUUUAUCAACAGAAGGUACUGACAUGAGGAUCACCCAUGUUUUAGUGUGGGCAUGUAGA	68.7 nM	70.8 nM	–	–
ACAGCGUGAGGAUAUACAUGAGGAUCACCCAUGUGUGGCAGGUUAUCCUGUCAUGAGUGUAGAAGGCACGCUGU	30 nM	90.7 nM	–	–
AAUUUACAGGGAGGAUAUACAUGAGGAUCACCCAUGUAAUCAUAUGAUAUUUUUUUUGUAUGAGUGUAGAAGGCCCAAAUACCA	11.5 nM	13 nM	–	–
AAUGUUUGAUUCCACUUAUACAUGAGGAUCACCCAUGUUAUCGAGGAUAUGCAUUAAAGUGUUUAGCAGAAGGCGAUGUAAUUG	7.42 nM	23.6 nM	–	–
GCACCUCUAUUUGAACCGAUACGAACAUGAGGAUCACCCAUGUAGGAUAUGCUAAAAGUUGUGUUGCAGAAGGACAUUUAGUGC	10.7 nM	10.5 nM	–	–
CGGGCUGCUGUGAGGAUAUGCCUGUGGGUGCGUGGGUAGAAGGCACAUGAGGAUCACCCAUGUCCUGCAGCUCG	–	717 nM	–	–
UUCCGGCGUGUAGGAUAUGGAUCCGAUUAGGAUCCAGAAGGACAUGAGGAUCACCCAUGUACAUGUAAACAGUCAUCACCGGAC	9.63 nM	87.3 nM	–	–
CUUUAGUGAGGAUAUGUGGCUUCGAUCGUGAGAUCGAGGCUACAGAAGGCACAUGAGGAUCACCCAUGUUCCUU	14.5 nM	32.9 nM	–	–
AGUGUCAUCGAGAAGGCCUCAACAUGAGGAUCACCCAUGUUGCAAAAUGGGAGGAUAUCGAUGAUACAGCUACGUUUCGUAGCA	–	–	15.3 nM	5.21 nM
AAGACUAGAGGAUAUACAUGAGGAUCACCCAUGUAACUGUCAGGUGACUGACGGAGAUGUAGAAGGCUAGUCAA	19.6 nM	43.2 nM	–	–
AAGCGAGGGACAGGAUAUGCGGCAAAACUUUCCGCAGAAGGGUCGACAUGAGGAUCACCCAUGUCCUUACGCUCCAAGUAGAGG	–	–	189 nM	277 nM
AAAAGGUCAGGAUAUACAAAAAAAAAAAAAAAAAAAAAAAAGUAGAAGGGACAUGAGGAUCACCCAUGUGAAAA	86.1 nM	74 nM	–	–
UGUCUAUAUGAAGGAUAUCUAAGCAUAAACCGUAGAGAAGGUCAAUAGUACAUGAGGAUCACCCAUGUUGGGAUUGAUGGGUUU	25.3 nM	38.6 nM	–	–
GCAAUAGCAUGAGGAUAUGCUGGAGUUUAGACAGCAGAAGGCAUGUCAUAAGACAUGAGGAUCACCCAUGUAGUUACAAUGGCA	–	–	26.9 nM	11.3 nM
AAGGUGCAGGUACAGGAUAUGUUGCUCGUAACAUGAGGAUCACCCAUGUACCUAUGAGAUUAAAUGCAGAAGGGUGCACACCAAA	–	–	792 nM	87.5 nM
AUCAAUCAUGUAGGAUAUGCGUGGCGAAGCUAUGCAGAAGGACAUGAGGAUCACCCAUGUCUUUCUGUCUGCGGACGGACAGGA	19.2 nM	55.7 nM	–	–
GUGUACAGAGGAUAUACAUAAGCAUGGAAACAUGCAUCUUCACAUGAGGAUCACCCAUGUAGAAGGCUGUACAC	18.1 nM	75.6 nM	–	–
GGUGCGUUUGUGAGGAUAUGCUGGUCCUUGGAUCAGCAGAAGGCACAUGAGGAUCACCCAUGUGGUGUCGGUCC	416 nM	37.6 nM	–	–
GCCUCACAUGAGGAUCACCCAUGUCAGGAUAUCUAACGCGAGGUGCAGGCACUUCGUGAGAGAAGGGACGUCAA	20.3 nM	34.4 nM	–	–
GUGCGGUAGGAGAAGGACGGAGGCUUCUUUUCAUACAUGAGGAUCACCCAUGUAGGAUAUCCUACCUCACGCGGCCUACUACAG	8.74 nM	7.7 nM	–	–
AAAAAGACAGGAUAUACAUGAGGAUCACCCAUGUGAAAAAAAAAAAAAAAAAAAAAGUGUAGAAGGGUCAAAAA	48.9 nM	35.4 nM	–	–
UUAAGUCAUGUAGGAUAUCCGAGGCGAAGCGUUGGAGAAGGACAUGAGGAUCACCCAUGUUCUAGCGUCUGAGUACAGAUGCAA	22.7 nM	33.7 nM	–	–
